Pf Dd2 growth: P. falciparum Dd2 growth inhibitors, primary screen, SYBR Green fluorescence, single dose replicates | 72 h; stronger effect = lower value | activity change, % at 10 µM | actives 2.3% (n = 94,000); in the data active = activity change below about -80%; inconclusive = no clear call, values can overlap the other calls
IDH1 R132H inh: inhibitors of IDH1 R132H reductase, primary screen, biochemical, plate reader, single point; Isocitrate dehydrogenase [NADP] cytoplasmic (Homo sapiens), O75874; actives 0.18% (n = 70,000); inhibition, % at 10 µM; diaphorase/resazurin fluorescence, 60 min; in the data active = inhibition above about 34%; inconclusive = no clear call, values can overlap the other calls; inactive = below about 11%;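 also: 0% = DMSO and 100% = no enzyme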
Target sequence (O75874 whole entry R132H): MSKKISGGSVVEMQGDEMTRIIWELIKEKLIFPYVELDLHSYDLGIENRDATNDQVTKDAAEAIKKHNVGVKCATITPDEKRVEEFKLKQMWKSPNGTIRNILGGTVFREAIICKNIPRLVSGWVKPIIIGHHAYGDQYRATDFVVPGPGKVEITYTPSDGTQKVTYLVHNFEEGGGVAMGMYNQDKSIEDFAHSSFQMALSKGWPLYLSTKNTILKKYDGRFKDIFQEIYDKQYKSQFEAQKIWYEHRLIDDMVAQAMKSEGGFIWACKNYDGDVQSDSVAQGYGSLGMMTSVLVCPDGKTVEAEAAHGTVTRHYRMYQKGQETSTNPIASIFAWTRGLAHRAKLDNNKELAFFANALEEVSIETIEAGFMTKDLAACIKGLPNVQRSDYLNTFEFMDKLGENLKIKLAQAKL
T cruzi growth-1: T. cruzi intracellular proliferation inhibitors, primary screen, cell-based, beta-gal Tulahuen parasites, NIH3T3 host, luminescence; actives 5.9% (n = 77,000); AID 624255, 2012; inhibition, % at 8.34 µM; T. cruzi beta-gal in NIH3T3, GalScreen luminescence, 90 h;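 active = mean inhibition above about 93%, with at least 55% of replicates each passing it, limit read from the data, passing the limit was not always enough; inconclusive = only one of those two conditions holds; inactive = neither condition holds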
GASC1 inh: inhibitors of GASC-1 (KDM4C) histone demethylase, primary screen, biochemical, single concentration HTS; AID 720574, 2013; inhibition, % at 12.5 µM; GST-KDM4C 2-372, H3K9me3 peptide, LANCE TR-FRET; actives 0.15% (n = 96,000);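 active = mean replicate inhibition above about 25%, with at least 55% of replicates also reaching it, limit read from the data, passing the limit was not always enough; inconclusive = only one of those two conditions met; inactive = neither condition met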
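System: N-terminal GST-fused human GASC-1 (KDM4C) fragment, residues 2-372; amount: enzyme final amount 10 nM; incubation: reaction 30 min RT, detection step 1 h RT; medium: HEPES buffer, pH 7.5, plus ascorbate; technique: LANCE TR-FRET, Eu antibody, ULight-streptavidin, EDTA, ex 340 nm, em 618/671 nm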
T cruzi growth-2: T. cruzi intracellular proliferation inhibitors, confirmation, cell-based, NIH3T3 host, beta-gal parasite, luminescence, cherry-pick; actives 72% (n = 5,600); T. cruzi beta-gal in NIH3T3, GalScreen luminescence, 90 h; inhibition, % at 8.35 µM; AID 651739, 2012; shares compounds with T cruzi growth-1;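 active = mean replicate inhibition above about 95% and at least 55% of replicates individually reaching it, limit read from the data; inconclusive = only one of the two criteria is met; inactive = neither criterion is met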
T cruzi growth-3: inhibitors of intracellular T. cruzi replication, confirmation, NIH3T3 host cells, beta-gal parasites, cherry-pick, set 2; inhibition, % at 2.09 µM; actives 21% (n = 5,600); shares compounds with T cruzi growth-1; T. cruzi beta-gal in NIH3T3, GalScreen luminescence, 90 h;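 active = mean inhibition above about 95%, with at least 55% of replicates also reaching it, limit read from the data; inconclusive = meets just one of the two conditions; inactive = meets neither condition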;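 also: plate controls were neutral control median for no effect and positive control median for full effect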
NIH3T3 tox: cytotoxicity in mouse NIH/3T3 fibroblasts, confirmation, cytotoxicity control for T. cruzi proliferation inhibitor project, cell-based, cherry-pick, single point | NIH/3T3 viability, CellTiter-Glo ATP luminescence, 90 h | actives 14% (n = 5,600) | shares compounds with T cruzi growth-1 | cytotoxicity (signal decrease), % at 8.35 µM | AID 651742, 2012;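 active = mean signal decrease across replicates above about 35% based on untreated-well scatter, with enough replicates individually passing, limit read from the data; inconclusive = no rule stated though some were filed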;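 also: 0% = median of neutral control wells and 100% = median of positive control wells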
NIH3T3 tox 2: NIH/3T3 fibroblast cytotoxicity, confirmation, cytotoxicity control, cell-based, cherry-pick, single point, set 2 | NIH/3T3 viability, CellTiter-Glo ATP luminescence, 90 h | shares compounds with T cruzi growth-1 | inhibition, % at 24.9 µM | actives 56% (n = 5,600);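 active = mean loss of cell viability signal at or above a set limit, and enough replicates individually reaching it; inconclusive = meets only the mean limit or only the replicate share; inactive = meets neither condition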;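 also: 0% = median of neutral control wells and 100% = median of positive control wells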
An asterisk follows results filed as active; ? = inconclusive; / = not tested or not shown; + = active, no number. Only some compounds are listed: those with a hit (about 5.9% of all), similar ones and a draw of the others.

SMILES	Pf Dd2 growth	IDH1 R132H inh	T cruzi growth-1	GASC1 inh	T cruzi growth-2	T cruzi growth-3	NIH3T3 tox	NIH3T3 tox 2
COc1cccc(NC(=O)N2C[C@H](O)COC[C@H]3O[C@@H](CC(=O)NC4Cc5ccccc5C4)CC[C@@H]32)c1	13	/	109*	1	-7	-42	-16	-4
C[C@@H]1CN([C@@H](C)CO)C(=O)c2cccc(NC(=O)Nc3ccc(F)cc3)c2O[C@@H]1CN(C)Cc1ccc(Cl)c(Cl)c1	-45	1	29	4	/	/	/	/
COC(=O)c1ccccc1NC(=O)COc1ccc(C(C)C)cc1Br	/	0	/	/	/	/	/	/
CCCC#Cc1ccc([C@H]2[C@@H](CO)N3CCCCN(S(=O)(=O)c4ccccc4C)C[C@@H]23)cc1	-73	/	108*	14	100*	94	3	-4
CC(Oc1ccccc1)C(=O)NCCN1CCOCC1 (stereo not drawn)	/	0	/	/	/	/	/	/
Cc1ccc(C(C)C)c(OC(=O)CS(=O)c2ccc(C(F)(F)F)cc2[N+](=O)[O-])c1 (stereo not drawn)	/	1	/	/	/	/	/	/
CN1[C@@H]2c3ccc(-c4cncnc4)c(=O)n3C[C@@H]2[C@@H](CO)[C@@H]1C(=O)NC1Cc2ccccc2C1	/	/	+	9	61	-1	11	-3
COCC(=O)Nc1ccc2c(c1)[C@H]1C[C@H](CC(=O)NCc3ccc(-c4ccccc4)cc3)O[C@H](CO)[C@H]1O2	-50	-1	111*	4	70	28	-19	18
COc1cc(/C=N/NC(=O)CCCCCCC(=O)Nc2ccccc2O)c(Br)cc1O	/	0	/	/	/	/	/	/
CN(C)CC(=O)N1[C@H](C#N)[C@H](c2ccc(C#CC3CCCC3)cc2)[C@H]1CO	-30	/	99*	3	96*	66	-9	106*
Cc1cccc(S(=O)(=O)N(C)C[C@@H]2OCc3ccccc3-c3c(n(C)c4ccccc34)C(=O)N([C@H](C)CO)C[C@@H]2C)c1	-86*	/	?	-4	99*	106*	25	78*
C[C@@H]1CN([C@@H](C)CO)S(=O)(=O)c2ccc(C#CC3CCCC3)cc2O[C@@H]1CN(C)S(C)(=O)=O	13	-1	?	0	84	47	10	67*
CC(C)CC#Cc1ccc2c(c1)O[C@H](CN(C)C(=O)c1ccccc1)[C@H](C)CN([C@@H](C)CO)S2(=O)=O	-54	0	118*	-3	104*	98*	22	106*
CCC(=O)N1CC[C@H]2[C@@H]1c1cc(C#Cc3ccccc3OC)ccc1N(C)[C@H]2CO	-35	/	99*	0	110*	76	22	-7
C[C@@H]1CN([C@H](C)CO)C(=O)c2cccc(NC(=O)Nc3cccc4ccccc34)c2O[C@@H]1CN(C)C(=O)NC1CCCCC1	-77	-4	54	-2	/	/	/	/
OC[C@@H]1[C@H](c2ccc(-c3ccccc3)cc2)[C@H]2CN(CCC(F)(F)F)CCCCN12	-80*	/	104*	-1	103*	62	19	106*
N#C[C@@H]1[C@@H](c2ccc(-c3ccccc3F)cc2)[C@H](CO)N1C(=O)Cc1ccccc1	9	/	63	0	/	/	/	/

Screening results: PubChem BioAssay, Broad Institute
